Most compounds without a hit are left out; they make up all but 4% or so of the library.
KCNQ1 inh – inhibitors of human KCNQ1 potassium channel. 310,000 tested, 1.3% active. B-score at 10 µM. CHO-K1 KCNQ1, FluxOR thallium flux fluorescence; hits give high values. P51787;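 active = compounds whose thallium flux B-score, printed positive for inhibition, exceeds three library SD while starting fluorescence stays within three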;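 note: channel opened by potassium depolarization with thallium stimulus after 20 min compound exposure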
KCNQ1 act – potentiators or activators of human KCNQ1 potassium channel. P51787. CHO-K1 KCNQ1, thallium flux FluxOR fluorescence; hits give high values. B-score at 10 µM. 310,000 tested, 0.35% active;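 active = fluorescence ratio B-score, a plate-corrected score, at least three library SD, with initial intensity B-score within 5 SD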
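Test system: CHO-K1 cells stably expressing KCNQ1 / Medium: assay buffer / Also added: depolarizing K+/Tl+ stimulus, K2SO4 and Tl2SO4 each 12.5 mM in 5x stock / Incubation: 90 min dye loading and 20 min compound exposure, both at room temperature / Signal: thallium influx via FluxOR fluorescence, kinetic imaging / Evaluation: B score of baseline-normalized fluorescence ratio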
PHOSPHO1 inh – blocks human PHOSPHO1 phosphatase activity; Q8TCT1; recombinant PHOSPHO1, absorbance phosphatase assay; inhibition, % at 13.3 µM; 290,000 tested, 1.1% active; AID 1565; in the data active = inhibition above about 60%
hERG protect – compounds protecting human hERG from proarrhythmic drug block. Q12809. CHO-hERG, FluxOR thallium flux, dofetilide IC70 present. activation (rescue from dofetilide block), less the hit threshold, % at 10 µM. 310,000 tested, 0.51% active. AID 1511;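 active = activation above the mean of controls blocked by dofetilide plus 5 SD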;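 note: thallium influx through hERG after potassium depolarization seen as dye fluorescence rise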
KCNK3 block – human KCNK3 channel inhibition, primary screen. AID 602410. CHO-KCNK3 thallium flux, FluxOR fluorescence; hits give low values. O14649. 340,000 tested, 0.84% active. B-score at 10 µM;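 active = B-score under library mean minus 4 SD, starting fluorescence ratio at most library mean plus 5 SD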;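 note: more negative B-score means stronger inhibition of thallium flux through KCNK3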
Target sequence (O14649 whole entry, looked up): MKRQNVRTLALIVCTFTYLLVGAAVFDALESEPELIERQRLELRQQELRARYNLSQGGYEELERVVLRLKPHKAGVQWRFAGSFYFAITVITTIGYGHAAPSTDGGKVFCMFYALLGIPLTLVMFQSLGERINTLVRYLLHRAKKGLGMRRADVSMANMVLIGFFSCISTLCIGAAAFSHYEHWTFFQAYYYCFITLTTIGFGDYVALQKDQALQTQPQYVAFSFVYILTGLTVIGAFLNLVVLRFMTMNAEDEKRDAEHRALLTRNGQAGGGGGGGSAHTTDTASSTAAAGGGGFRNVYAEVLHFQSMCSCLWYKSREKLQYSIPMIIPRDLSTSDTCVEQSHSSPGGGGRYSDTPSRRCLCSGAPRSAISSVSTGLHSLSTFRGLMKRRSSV
KCNK9 inh – human KCNK9 channel inhibition; Q9NPC2; HEK293 KCNK9, FluxOR thallium flux fluorescence; hits give low values; B-score at 10 µM; 310,000 tested, 1.2% active; AID 488922;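 active = ratio B-score over 3 SD below the library mean, with starting fluorescence within 5 SD of its mean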;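 note: negative B-score means less thallium flux so channel inhibition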
Target sequence (Q9NPC2 whole entry, looked up): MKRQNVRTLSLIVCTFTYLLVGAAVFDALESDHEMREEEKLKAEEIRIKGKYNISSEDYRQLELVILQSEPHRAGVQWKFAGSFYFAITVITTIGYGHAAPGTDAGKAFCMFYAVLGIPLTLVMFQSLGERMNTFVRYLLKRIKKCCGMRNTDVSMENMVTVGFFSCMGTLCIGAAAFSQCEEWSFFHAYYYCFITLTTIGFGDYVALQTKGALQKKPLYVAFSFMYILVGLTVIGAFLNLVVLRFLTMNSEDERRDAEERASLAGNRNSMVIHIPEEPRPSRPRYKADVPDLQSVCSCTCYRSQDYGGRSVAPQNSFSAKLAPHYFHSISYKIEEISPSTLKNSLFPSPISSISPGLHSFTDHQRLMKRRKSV
KCNQ1 block val – confirmation of human KCNQ1 potassium channel inhibitors | shares compounds with KCNQ1 inh | KCNQ1 cell line, FluxOR thallium flux fluorescence | inhibition, % at 10 µM | 1,600 tested, 93% active | AID 588353;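 active = primary screen active, with duplicate mean exceeding buffer control mean plus 3 SD of buffer wells, cut at about 28% in these data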
CHO KCNQ1 ctr – activity in parental CHO cells lacking KCNQ1. shares compounds with KCNQ1 inh. parental CHO-K1, FluxOR thallium flux fluorescence ratio; hits give low values; zero means no signal rise above baseline. fluorescence ratio (Tl flux) at 10 µM. 1,600 tested, 21% active;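 active = mean of duplicate thallium-flux fluorescence ratios in parental host cells more than 5 SD below the buffer control mean, cut at about 0.38 in these data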;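 note: ratio is peak minus minimum fluorescence divided by baseline fluorescence; actives read low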
KCNQ1 APC inh – blocks human KCNQ1 current in automated patch clamp; shares compounds with KCNQ1 inh; KCNQ1-CHO cells; calls only at 10 µM; 490 tested, 20% active; AID 624120;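 active = KCNQ1 current drop exceeding 3 SD of negative control wells, seen in both duplicate runs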;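 note: steady state current during a 2 s step from -80 to +40 mV; negative values mean current inhibition and positive values mean potentiation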
KCNQ2 inh – KCNQ1 inhibitor that also blocks rat KCNQ2 channel; AID 651746; 1,600 tested, 71% active; shares compounds with KCNQ1 inh; KCNQ2 cells, FluxOR thallium flux fluorescence; inhibition, % at 10 µM;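 active = mean percent inhibition of the KCNQ2 thallium signal more than 5 SD above the buffer-only control wells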;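 note: KCNQ2 expressed in CHO cells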
KCNQ1 KCNE1 spec – selectivity of KCNQ1 inhibitors: inhibition of human KCNQ1/KCNE1 channel; KCNQ1/KCNE1 cells, FluxOR thallium flux fluorescence; shares compounds with KCNQ1 inh; inhibition, % at 10 µM; 1,600 tested, 77% active;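 active = mean percent inhibition of duplicate wells above the buffer-only control mean plus 3 SD of those controls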
Numbers stand for hits; n = inactive; x = no result given; + = active, no number.

SMILES	KCNQ1 inh	KCNQ1 act	PHOSPHO1 inh	hERG protect	KCNK3 block	KCNK9 inh	KCNQ1 block val	CHO KCNQ1 ctr	KCNQ2 inh	KCNQ1 KCNE1 spec	others
COc1ccccc1C(CCNCc1ccccc1)c1ccc(OC(C)C)cc1 (stereo unspecified)	n	n	n	n	n	n	x	x	x	x
Cc1csc2c(N3CCN(C(=O)Nc4ccc(Cl)c(Cl)c4)CC3)ncnc12	11	n	n	n	n	n	160	0.36	90%	+
Cn1c(O)c(/C=N/NC(=O)c2cc3ccccc3cc2O)c2ccccc21	17	n	n	n	n	n	101	0.32	n	n
Cc1cccc(Cn2c(C(C)(C)C)cc3cccnc32)c1	8	n	n	n	n	n	64.0	n	67.0%	n
COc1ccc(CC(=O)Nc2cccc(-c3nnc(-c4cccc(C)c4)o3)c2)cc1OC	10	n	n	n	n	n	144.0	0.32	131.7%	97.5%
Cc1ccc(CSc2nc3c(c(=O)[nH]c(=O)n3C)n2CCC(C)C)cc1	n	n	n	n	n	n	x	x	x	x
C=CCOc1c(Br)cc(/C=N/NC(N)=O)cc1OC	n	n	n	n	n	n	x	x	x	x
CC(=O)c1c(N2CCOCC2)nc2ccc(Br)cc2c1-c1ccccc1	10	n	n	n	n	n	100	n	119%	101%	KCNQ1 APC inh=n
CCNC(=S)N(CCc1c(C)[nH]c2ccc(C)cc12)Cc1cccnc1	n	n	n	n	n	n	x	x	x	x
CCN(CC)C(=O)Oc1nnc(SC(C)C)n1-c1ccc(Cl)c(Cl)c1	n	n	n	n	n	n	x	x	x	x
CC1CCN(CCCOc2ccc(Cl)cc2Br)CC1	6	n	n	n	n	n	41.5	n	n	n
CCN(CC)c1ccc(-c2n[nH]c(=S)n2-c2ccccc2C)cc1	n	n	n	n	n	n	x	x	x	x
S=C(NCc1ccco1)Nc1ccc(Cl)c(Cl)c1	8	n	72.0	n	n	n	42.5	n	n	52.0%
COC(=O)C(C)(C)ONC(=O)Nc1ccc(Br)cc1	n	n	n	n	n	n	x	x	x	x
c1ccc(-c2noc(-c3ccccc3-c3ccccc3)n2)cc1	7	n	n	n	n	n	133	n	115%	194%	KCNQ1 APC inh=n
Clc1cccc(-c2cc3nc4c(c(N5CCOCC5)n3n2)CCCC4)c1	6	n	n	n	-9.11	n	101.0	n	77.7%	117.0%
CC(C)NC(=O)c1onc(CSc2ccc(C(C)C)cc2)c1C(=O)O	10	n	n	n	n	n	88	n	73%	42%
O=C(O)c1ccc(Nc2nc3ccccc3nc2NS(=O)(=O)c2ccc(F)cc2)cc1	n	n	n	n	n	n	x	x	x	x
COc1cc(/C=C(/C#N)C(=O)Nc2ccccc2)c(Br)cc1OCc1ccc(C(=O)O)cc1	n	n	n	n	n	n	x	x	x	x
CC(NS(=O)(=O)OCC(Cl)(Cl)Cl)c1ccc(C(C)(C)C)cc1 (stereo unspecified)	7	n	n	n	n	n	n	n	n	n
O=C1c2ccccc2CC1(Cc1ccccc1)Cc1ccccc1	9	n	n	n	n	n	123.5	0.329	114.0%	164.5%
CC(C)(C)N=Cc1c(O)ccc2oc3c(c12)CCCC3	9	n	n	n	n	-7.89	n	n	59.7%	n
CC(C)(C)c1csc(NC(=O)c2ccccc2O)n1	9	n	n	n	n	n	65.0	n	n	n
Cc1cc(N2CCN(C)CC2)ccc1NC(=O)c1cccc(S(=O)(=O)N2CCc3ccccc3C2)c1	7	n	n	n	n	n	n	n	66%	n
CC(=NNC(=O)c1ccncc1)c1ccc(Cl)cc1Cl	x	x	x	x	n	x	x	x	x	x
SMILES	KCNQ1 inh	KCNQ1 act	PHOSPHO1 inh	hERG protect	KCNK3 block	KCNK9 inh	KCNQ1 block val	CHO KCNQ1 ctr	KCNQ2 inh	KCNQ1 KCNE1 spec	others
CC(=O)N1CCN(C(=O)C2(NC(=O)Nc3cccc(F)c3)CCCCC2)CC1	n	n	n	n	n	n	x	x	x	x
CSc1nnc(SCC(=O)NC(=O)c2ccccc2)s1	n	n	x	n	n	n	x	x	x	x
Cc1ccc2c(c1)-c1c(ssc1=S)C(C)(C)N2C(=O)CSc1nncn1C	n	n	n	n	n	n	x	x	x	x
c1ccc(-c2cc3ccccc3nc2N2CCCC2)cc1	n	n	n	n	n	n	x	x	x	x
Cc1cccc(C)c1OCc1cc(C(=O)N2CCC(C3CCCCC3)C2)no1 (stereo unspecified)	7	n	n	n	n	n	69.0	n	n	109.5%
Cc1ccc2c(c1)N(CC(=O)NCCCN1CCOCC1)C(=O)c1cccnc1O2	n	n	n	n	n	n	x	x	x	x
Cc1csc2c(N3CCN(C(=O)NC(C)(C)C)CC3)ncnc12	n	n	n	n	n	n	x	x	x	x
Cc1ccccc1N1C(=O)c2cccc3c(N(C)CCO)ccc(c23)C1=O	n	n	n	n	n	n	x	x	x	x
Cc1ccc(Cn2nnc3c(=O)[nH]c(C4CCN(C(=O)Cc5cccs5)CC4)nc32)cc1	7	n	n	n	n	n	n	n	n	n
O=C(Nc1ccccc1)Nc1ccc(Cl)c(S(=O)(=O)N2CCOCC2)c1	11	n	n	n	n	n	n	n	n	n
COc1cc(CNCCSc2nnnn2C)cc(Br)c1OCc1ccccc1F	n	n	n	n	n	n	x	x	x	x
COc1ccc(CC(=O)c2ccc(OC)c(OC)c2C)cc1OC	n	n	n	n	n	n	x	x	x	x
COc1ccc(/C=C2\Oc3cc(OCC(=O)N4CCC(C(=O)O)CC4)ccc3C2=O)c(OC)c1	n	n	n	n	n	n	x	x	x	x
CCN(CC)S(=O)(=O)c1ccc(N2CCOCC2)c(NC(=O)CNCCc2ccccc2)c1	n	n	n	n	n	n	x	x	x	x
On1c(-c2ccccc2Cl)nc2ncccc21	n	n	n	n	n	n	x	x	x	x
CCOC(=O)c1ccc(NC(=O)c2cccc(S(=O)(=O)N3c4ccccc4CC3C)c2)s1 (stereo unspecified)	7	n	n	n	n	n	89	n	n	110%	KCNQ1 APC inh=n
CCCCOc1ccc(Br)cc1CSC(=N)N	7	n	n	n	n	n	89.5	n	60.0%	n	KCNQ1 APC inh=+
O=C(OCc1nnc(-c2ccccc2)o1)c1ccc(Cl)cc1	n	n	n	n	n	n	x	x	x	x

Assay outcomes (PubChem)
